The results in this text go back to the array DNA melting data of Ke et al. (doi:10.1101/2024.01.08.574731).

Data set [1] can be described thus: folding enthalpy; higher = less favourable; fluorescence melt of hairpins on a sequencing array, two-state fit. Conditions: sodium 0.088 M. The gist of the method: (§1)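 Cy3 fluorescence of library hairpins on a sequenced MiSeq flow cell, with annealed Cy3 and quencher oligos, was imaged in 50 mM Na-HEPES pH 8.0, 25 mM NaCl in 2.5 °C steps up to 60 °C. Signals were normalised to pre-quench Cy3 and to control variants. Melting temperature and folding enthalpy came from bootstrapped two-state fits, inverse-variance combined over four replicates. Fitted temperatures were raised by 9.35 °C to match UV melts.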

Data set [2] can be described thus: melting temperature; fluorescence melt of hairpins on a sequencing array, two-state fit, raised by 9.35 °C to match UV melts. Conditions: sodium 0.088 M. Put shortly: as §1

In the case of GCAGTGCGAAAGCAACGC ((..(((....)))..)), the folding enthalpy in data set [1] is -15.1 kcal/mol. Moreover, the Tm in data set [2] came out at 58.7 °C.

As to GCAGTGCGAAAGCACCGC ((.((((....)))).)), the folding enthalpy in data set [1] is -17.4 kcal/mol. In data set [2], the Tm turned out to be 62 °C.

With GCAGTGCGAAAGCAGTGC (((.(((....))).))), the folding enthalpy in data set [1] is -37.9 kcal/mol. Moreover, the Tm in data set [2] was 66.4 °C.

Consider GCAGTGCGAAAGCATGGC ((..(((....)))..)), for which, in data set [1], the folding enthalpy is -19.2 kcal/mol. The Tm in data set [2] was 54 °C.

Regarding GCAGTGCGAAAGCCCCGC ((.(.((....)).).)), in data set [1], the folding enthalpy was -10.3 kcal/mol. In data set [2], the Tm is 41.1 °C.

As to GCAGTGCGAAAGCCCGGC ((.(.((....)).).)), the folding enthalpy in data set [1] is -18.4 kcal/mol. Besides, the Tm in data set [2] was 45 °C.

Regarding GCAGTGCGAAAGCGCCGC ((.(.((....)).).)), in data set [1], the folding enthalpy is -17.9 kcal/mol. Moreover, the Tm in data set [2] was 52 °C.

For the sequence GCAGTGCGAAAGCTCGGC ((.(.((....)).).)), in data set [1], the folding enthalpy was -25.6 kcal/mol. Also, the Tm in data set [2] was found to be 54.3 °C.

For GCAGTGCGAAAGCTCTGC ((((.((....)).)))), in data set [1], the folding enthalpy was -40.3 kcal/mol. In addition, the Tm in data set [2] is 65.8 °C.

For GCAGTTCCGAAAGGATGC (((..(((....)))))), the folding enthalpy in data set [1] is -17.8 kcal/mol. For the same sequence, in data set [2], the Tm came out at 36.7 °C.

Regarding GCAGTTCGAAAGAATTGC (((.(((....))).))), the folding enthalpy in data set [1] is -38.5 kcal/mol. For the same sequence, in data set [2], the Tm is 52.6 °C.

In the case of GCAGTTGGAAACAATTGC (((.(((....))).))), the folding enthalpy in data set [1] is -31.2 kcal/mol. Further, the Tm in data set [2] came to 46.9 °C.

As to GCATAACCGAAAGGTTGC (((..(((....)))))), the folding enthalpy in data set [1] was -15.4 kcal/mol. In data set [2], the Tm was 46.6 °C.

For the sequence GCATAACGAAAGTTCTGC (((.(((....))).))), the folding enthalpy in data set [1] was -35.4 kcal/mol. Further, the Tm in data set [2] amounted to 45.6 °C.

Regarding GCATAAGCGAAAGCTTGC (((..(((....)))))), the folding enthalpy in data set [1] was -14.7 kcal/mol. In addition, the Tm in data set [2] was 46.3 °C.

Regarding GCATAAGGAAACTTGTGC (((.(((....))).))), the folding enthalpy in data set [1] is -25.8 kcal/mol. In data set [2], the Tm is 45.1 °C.

For GCATACGAAAGTAGTTGC ((((((....)))..))), the folding enthalpy in data set [1] is -17.5 kcal/mol. Also, the Tm in data set [2] was found to be 33.1 °C.

Turning to GCATACGAAAGTATATGC ((((((....)))..))), in data set [1], the folding enthalpy was -24.7 kcal/mol. Besides, the Tm in data set [2] is 41.9 °C.

As for GCATACGAAAGTATGC ((((((....)))))), the folding enthalpy in data set [1] is -35.3 kcal/mol. Further, in data set [2], the Tm turned out to be 67.9 °C.

On to GCATAGAAATATGC (((((....))))), for which the folding enthalpy in data set [1] was -21.9 kcal/mol. The Tm in data set [2] stood at 43.3 °C.

Take GCATAGCGAAAGCAAGGC ((.(.((....)).).)): the folding enthalpy in data set [1] was -14 kcal/mol. Besides, in data set [2], the Tm came to 37.9 °C.

As for GCATAGCGAAAGCAGTGC (((..((....))..))), the folding enthalpy in data set [1] was -17 kcal/mol. The Tm in data set [2] came out at 53.7 °C.

On to GCATAGCGAAAGCGAGGC ((.(.((....)).).)), for which the folding enthalpy in data set [1] is -13.3 kcal/mol. The Tm in data set [2] turned out to be 54.4 °C.

As to GCATAGCGAAAGCTGAGC ((..(((....)))..)), the folding enthalpy in data set [1] was -15.7 kcal/mol. Also, in data set [2], the Tm stood at 46 °C.

Turning to GCATAGGGAAACCTGTGC (((.(((....))).))), the folding enthalpy in data set [1] is -33.6 kcal/mol. In addition, the Tm in data set [2] stood at 50.3 °C.

As to GCATATCGAAAGATGTGC (((.(((....))).))), the folding enthalpy in data set [1] is -36.5 kcal/mol. The Tm in data set [2] amounted to 55.4 °C.

GCATATCGAAAGATTGC (((.(((....)))))): the folding enthalpy in data set [1] is -25.9 kcal/mol. The Tm in data set [2] is 46.6 °C.

Regarding GCATCAACGAAAGTTTGC (((..(((....)))))), the folding enthalpy in data set [1] was -16.9 kcal/mol. Further, the Tm in data set [2] worked out at 30.8 °C.

Take GCATCAGGAAACTAATGC ((((.((....)).)))): in data set [1], the folding enthalpy was -22.6 kcal/mol. Also, the Tm in data set [2] came out at 31.5 °C.

In the case of GCATCAGGAAACTGACGC ((.((((....)))).)), in data set [1], the folding enthalpy was -30 kcal/mol. Besides, the Tm in data set [2] came to 44.5 °C.
